Data on 9 molecules can be found in ChEMBL document CHEMBL2385070, “Selective inhibition of bacterial and human topoisomerases by N-arylacyl O-sulfonated aminoglycoside derivatives” (ACS Med Chem Lett, 2013).

The source made the active and inactive calls. No cut-off for these calls is given here.

Assay [1] addresses T1, DNA topoisomerase 1 (Homo sapiens) (UniProt P11387).
T1 sequence (whole entry): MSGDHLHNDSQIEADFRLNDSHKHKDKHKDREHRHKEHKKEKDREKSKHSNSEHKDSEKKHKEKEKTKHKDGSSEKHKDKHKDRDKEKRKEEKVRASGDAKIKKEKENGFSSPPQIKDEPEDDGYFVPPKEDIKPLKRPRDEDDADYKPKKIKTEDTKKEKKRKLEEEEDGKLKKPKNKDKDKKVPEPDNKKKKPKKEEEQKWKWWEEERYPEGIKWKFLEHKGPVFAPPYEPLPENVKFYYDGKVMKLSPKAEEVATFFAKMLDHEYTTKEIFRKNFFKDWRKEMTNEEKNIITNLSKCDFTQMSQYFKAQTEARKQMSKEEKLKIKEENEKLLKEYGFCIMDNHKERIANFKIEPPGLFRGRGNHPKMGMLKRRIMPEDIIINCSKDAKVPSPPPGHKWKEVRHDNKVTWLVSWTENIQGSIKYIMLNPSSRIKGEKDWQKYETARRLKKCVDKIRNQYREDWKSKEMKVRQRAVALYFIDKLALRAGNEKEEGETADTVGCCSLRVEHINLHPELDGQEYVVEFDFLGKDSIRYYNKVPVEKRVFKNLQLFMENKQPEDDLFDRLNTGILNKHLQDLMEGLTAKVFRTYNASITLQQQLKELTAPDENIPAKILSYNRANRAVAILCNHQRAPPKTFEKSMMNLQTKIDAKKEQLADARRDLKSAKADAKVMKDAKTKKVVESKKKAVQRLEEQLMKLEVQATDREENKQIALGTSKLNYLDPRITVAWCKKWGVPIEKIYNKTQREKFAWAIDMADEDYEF
Nature of the assay: Inhibition of human DNA topoisomerase 1 at 200 uM relative to control.

Assay [2] concerns Escherichia coli. Nature of the assay: Inhibition of Escherichia coli DNA topoisomerase 4 at 200 uM relative to control.
For assay [3], the target named is DNA topoisomerase 2-alpha (Homo sapiens) (UniProt P11388). The assay is described as follows: Inhibition of human DNA topoisomerase 2 at 200 uM relative to control.
In assay [4] the test system is Escherichia coli. Nature of the assay: Inhibition of Escherichia coli DNA gyrase catalytic activity at 200 uM relative to control. An outline of the steps:
(§1)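 E. coli gyrase was incubated with relaxed DNA, either without compound or with compound at 200 μM; titrations also used 20, 50 and 100 μM. Gel lanes included a no-enzyme control and an enzyme-without-compound control, and supercoiling was scored from the lane pattern. In the summary table, + denotes greater than 95% inhibition.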

Assay [5] relates to Escherichia coli. Nature of the assay: Inhibition of Escherichia coli DNA topoisomerase 4 assessed as blockade of ciprofloxacin-induced pBR322 DNA cleavage at 200 uM after 10 mins by agarose gel electrophoresis. An outline of the steps:
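E. coli Topo IV was incubated with plasmid DNA and ciprofloxacin with or without compound. Ciprofloxacin traps the enzyme–DNA ternary complex, and nicked and linear DNA products were scored on the gel against the supercoiled substrate.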

Assay [6] relates to Escherichia coli. Nature of the assay: Inhibition of Escherichia coli DNA gyrase-mediated supercoiling of relaxed I-DNA after 15 mins by agarose gel electrophoresis. In short, it runs like this:
as §1

Assay [7] has as its system Escherichia coli. The assay is described as follows: Inhibition of Escherichia coli DNA topoisomerase 4-mediated relaxation of negatively supercoiled pBR322 DNA at 200 uM after 15 mins by agarose gel electrophoresis.
For assay [8], the system named is Escherichia coli. The assay is described as follows: Inhibition of Escherichia coli DNA topoisomerase 4-mediated decatenation of kinetoplast DNA at 200 uM after 15 mins by agarose gel electrophoresis.

Sequence of DNA topoisomerase 2-alpha (Homo sapiens) (P11388 whole entry): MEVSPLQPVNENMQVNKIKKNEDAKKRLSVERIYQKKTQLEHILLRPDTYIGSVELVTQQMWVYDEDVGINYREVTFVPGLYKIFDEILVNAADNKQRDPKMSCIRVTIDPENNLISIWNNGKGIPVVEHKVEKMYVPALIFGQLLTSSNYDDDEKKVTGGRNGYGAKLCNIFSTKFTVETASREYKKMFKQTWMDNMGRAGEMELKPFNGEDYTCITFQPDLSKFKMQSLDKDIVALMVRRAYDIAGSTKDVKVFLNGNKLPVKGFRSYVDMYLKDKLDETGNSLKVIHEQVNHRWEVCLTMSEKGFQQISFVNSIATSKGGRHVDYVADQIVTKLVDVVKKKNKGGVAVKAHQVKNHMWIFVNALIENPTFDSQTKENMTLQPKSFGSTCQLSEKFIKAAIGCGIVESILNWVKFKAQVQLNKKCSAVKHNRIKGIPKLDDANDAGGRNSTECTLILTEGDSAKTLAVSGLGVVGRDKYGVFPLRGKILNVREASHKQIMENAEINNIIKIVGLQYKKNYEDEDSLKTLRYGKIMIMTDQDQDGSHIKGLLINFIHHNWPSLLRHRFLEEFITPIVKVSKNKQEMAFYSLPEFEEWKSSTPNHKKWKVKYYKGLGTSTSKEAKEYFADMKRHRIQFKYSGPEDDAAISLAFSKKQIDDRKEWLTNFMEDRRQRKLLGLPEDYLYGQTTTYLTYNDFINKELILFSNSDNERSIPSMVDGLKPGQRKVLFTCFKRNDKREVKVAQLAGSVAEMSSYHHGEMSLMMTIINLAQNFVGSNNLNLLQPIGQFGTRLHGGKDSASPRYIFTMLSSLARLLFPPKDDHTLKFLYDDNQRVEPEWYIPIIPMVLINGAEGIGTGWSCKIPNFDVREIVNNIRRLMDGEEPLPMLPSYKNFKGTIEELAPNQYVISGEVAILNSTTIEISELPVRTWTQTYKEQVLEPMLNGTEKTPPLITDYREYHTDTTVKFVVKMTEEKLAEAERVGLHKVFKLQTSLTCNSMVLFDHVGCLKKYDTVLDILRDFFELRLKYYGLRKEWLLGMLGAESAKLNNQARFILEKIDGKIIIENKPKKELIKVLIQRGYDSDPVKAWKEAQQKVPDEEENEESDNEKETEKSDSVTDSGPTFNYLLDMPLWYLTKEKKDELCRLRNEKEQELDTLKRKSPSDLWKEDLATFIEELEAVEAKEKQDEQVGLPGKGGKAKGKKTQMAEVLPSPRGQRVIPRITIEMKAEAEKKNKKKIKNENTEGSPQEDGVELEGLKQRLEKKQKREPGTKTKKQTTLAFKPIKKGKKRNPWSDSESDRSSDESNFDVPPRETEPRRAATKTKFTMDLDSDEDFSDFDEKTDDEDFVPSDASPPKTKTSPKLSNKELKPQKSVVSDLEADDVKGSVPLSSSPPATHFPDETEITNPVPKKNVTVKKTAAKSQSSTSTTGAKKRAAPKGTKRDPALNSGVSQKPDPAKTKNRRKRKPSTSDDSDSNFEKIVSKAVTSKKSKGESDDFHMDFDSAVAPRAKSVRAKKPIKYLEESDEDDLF

As to `O=C(NC[C@H]1O[C@H](O[C@H]2[C@H](O)[C@@H](O[C@H]3O[C@H](CO)[C@@H](O)[C@H](NC(=O)OCc4ccccc4)[C@H]3O)[C@H](NC(=O)OCc3ccccc3)C[C@@H]2NC(=O)OCc2ccccc2)[C@H](O)[C@@H](O)[C@@H]1O)OCc1ccccc1`, the inhibition entry (in assay [1]; with Escherichia coli [2]; in assay [3]; with Escherichia coli [4]) was “inactive” throughout.
With `O=C(Cc1ccccc1)NC[C@H]1O[C@H](O[C@H]2[C@H](O)[C@@H](O[C@H]3O[C@H](CO)[C@@H](O)[C@H](NC(=O)Cc4ccccc4)[C@H]3O)[C@H](NC(=O)Cc3ccccc3)C[C@@H]2NC(=O)Cc2ccccc2)[C@H](O)[C@@H](O)[C@@H]1O`, the inhibition entry (in assay [1]; in the assay on Escherichia coli [2]; in assay [3]; in the assay with Escherichia coli [4]) was “inactive” throughout.
In the case of `CN(C(=O)OCc1ccccc1)[C@@H]1[C@@H](O[C@H]2O[C@H](CO)[C@@H](NC(=O)OCc3ccccc3)[C@H](O)[C@H]2O)O[C@H]2C[C@@H](NC(=O)OCc3ccccc3)[C@@H](O[C@H]3[C@H](O)[C@@H](O)[C@H](NC(=O)OCc4ccccc4)C[C@@H]3NC(=O)OCc3ccccc3)O[C@@H]2[C@@H]1O`, the inhibition entry (in assay [1]; in the assay with Escherichia coli [2]; in assay [3]; in the assay on Escherichia coli [4]) was “inactive” each time.
For the molecule `CN(C(=O)c1ccccc1)[C@@H]1[C@@H](O[C@H]2O[C@H](CO)[C@@H](NC(=O)c3ccccc3)[C@H](O)[C@H]2O)O[C@H]2C[C@@H](NC(=O)c3ccccc3)[C@@H](O[C@H]3[C@H](O)[C@@H](O)[C@H](NC(=O)c4ccccc4)C[C@@H]3NC(=O)c3ccccc3)O[C@@H]2[C@@H]1O`, the inhibition result in the assay with Escherichia coli [5] was “Active”.
For `O=C(NC[C@H]1O[C@H](O[C@H]2[C@H](O)[C@@H](O[C@H]3O[C@H](CO)[C@@H](O)[C@H](NC(=O)c4ccccc4)[C@H]3O)[C@H](NC(=O)c3ccccc3)C[C@@H]2NC(=O)c2ccccc2)[C@H](O)[C@@H](O)[C@@H]1O)c1ccccc1`, the inhibition result (in assay [1]; in the assay on Escherichia coli [2]; in assay [3]; in the assay on Escherichia coli [4]) was “inactive” throughout.
On to `CC(=O)NC[C@@H]1O[C@H](O[C@H]2[C@@H](O)[C@H](O[C@@H]3[C@@H](O)[C@H](NC(C)=O)C[C@H](NC(C)=O)[C@H]3O[C@H]3O[C@H](CNC(C)=O)[C@@H](O)[C@H](O)[C@H]3NC(C)=O)O[C@@H]2CO)[C@H](NC(C)=O)[C@@H](O)[C@@H]1O`, for which the inhibition entry (in assay [1]; in the assay on Escherichia coli [2]; in assay [3]; with Escherichia coli [4]) was “inactive” each time.
As to `O=C(NC[C@@H]1O[C@H](O[C@H]2[C@@H](O)[C@H](O[C@@H]3[C@@H](O)[C@H](NC(=O)OCc4ccccc4)C[C@H](NC(=O)OCc4ccccc4)[C@H]3O[C@H]3O[C@H](CNC(=O)OCc4ccccc4)[C@@H](O)[C@H](O)[C@H]3NC(=O)OCc3ccccc3)O[C@@H]2CO)[C@H](NC(=O)OCc2ccccc2)[C@@H](O)[C@@H]1O)OCc1ccccc1`, the inhibition result (in assay [1]; with Escherichia coli [2]; in assay [3]; with Escherichia coli [4]) was “inactive” each time.
Consider `O=C(Cc1ccccc1)NC[C@@H]1O[C@H](O[C@H]2[C@@H](O)[C@H](O[C@@H]3[C@@H](O)[C@H](NC(=O)Cc4ccccc4)C[C@H](NC(=O)Cc4ccccc4)[C@H]3O[C@H]3O[C@H](CNC(=O)Cc4ccccc4)[C@@H](O)[C@H](O)[C@H]3NC(=O)Cc3ccccc3)O[C@@H]2CO)[C@H](NC(=O)Cc2ccccc2)[C@@H](O)[C@@H]1O`, for which the inhibition entry (in assay [1]; with Escherichia coli [2]; in assay [3]; in the assay on Escherichia coli [4]) was “inactive” in each case.
Take `O=C(NC[C@@H]1O[C@H](O[C@H]2[C@@H](OS(=O)(=O)O)[C@H](O[C@@H]3[C@@H](OS(=O)(=O)O)[C@H](NC(=O)OCc4ccccc4)C[C@H](NC(=O)OCc4ccccc4)[C@H]3O[C@H]3O[C@H](CNC(=O)OCc4ccccc4)[C@@H](OS(=O)(=O)O)[C@H](OS(=O)(=O)O)[C@H]3NC(=O)OCc3ccccc3)O[C@@H]2COS(=O)(=O)O)[C@H](NC(=O)OCc2ccccc2)[C@@H](OS(=O)(=O)O)[C@@H]1OS(=O)(=O)O)OCc1ccccc1`: the inhibition result with Escherichia coli [6] is “Dose-dependent effect”. The inhibition entry in the assay on Escherichia coli [5], in the assay on Escherichia coli [7] and with Escherichia coli [8] was “Active” in each case.
